Results reported in PubChem BioAssay AID1451 (NMMLSC, 2008).
Some of the results follow. Values without a mark were called inactive.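 The calls were made as follows: active = inhibition of pump activity above 50%; inactive = the rest.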

Target: ATP-dependent translocase ABCB1 (Homo sapiens) (UniProt P08183)
Test: ABCB1 efflux pump inhibitors, confirmation, cell-based, single point, ABCG2 counter-screen (AID 1451);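 also: 0% = DMSO and 100% = nicardipine full pump inhibition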
Settings: CCRF-Adr cells, JC-1 efflux, flow cytometry; at 6.6 µM; stronger effect = higher value
Procedure, shortened: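 Material – ABCB1-expressing CCRF-Adr cells · Quantity – 3 million cells per mL final in well · Reagent – JC-1 substrate · Dosing – single test-compound dose, 6.6 µM final · Schedule – 10 min exposure, 25 °C · Technique – flow cytometry, 530 nm emission · Benchmarks – nicardipine as high control, DMSO as low control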

ATP-dependent translocase ABCB1 (Homo sapiens), sequence (P08183 whole entry, looked up): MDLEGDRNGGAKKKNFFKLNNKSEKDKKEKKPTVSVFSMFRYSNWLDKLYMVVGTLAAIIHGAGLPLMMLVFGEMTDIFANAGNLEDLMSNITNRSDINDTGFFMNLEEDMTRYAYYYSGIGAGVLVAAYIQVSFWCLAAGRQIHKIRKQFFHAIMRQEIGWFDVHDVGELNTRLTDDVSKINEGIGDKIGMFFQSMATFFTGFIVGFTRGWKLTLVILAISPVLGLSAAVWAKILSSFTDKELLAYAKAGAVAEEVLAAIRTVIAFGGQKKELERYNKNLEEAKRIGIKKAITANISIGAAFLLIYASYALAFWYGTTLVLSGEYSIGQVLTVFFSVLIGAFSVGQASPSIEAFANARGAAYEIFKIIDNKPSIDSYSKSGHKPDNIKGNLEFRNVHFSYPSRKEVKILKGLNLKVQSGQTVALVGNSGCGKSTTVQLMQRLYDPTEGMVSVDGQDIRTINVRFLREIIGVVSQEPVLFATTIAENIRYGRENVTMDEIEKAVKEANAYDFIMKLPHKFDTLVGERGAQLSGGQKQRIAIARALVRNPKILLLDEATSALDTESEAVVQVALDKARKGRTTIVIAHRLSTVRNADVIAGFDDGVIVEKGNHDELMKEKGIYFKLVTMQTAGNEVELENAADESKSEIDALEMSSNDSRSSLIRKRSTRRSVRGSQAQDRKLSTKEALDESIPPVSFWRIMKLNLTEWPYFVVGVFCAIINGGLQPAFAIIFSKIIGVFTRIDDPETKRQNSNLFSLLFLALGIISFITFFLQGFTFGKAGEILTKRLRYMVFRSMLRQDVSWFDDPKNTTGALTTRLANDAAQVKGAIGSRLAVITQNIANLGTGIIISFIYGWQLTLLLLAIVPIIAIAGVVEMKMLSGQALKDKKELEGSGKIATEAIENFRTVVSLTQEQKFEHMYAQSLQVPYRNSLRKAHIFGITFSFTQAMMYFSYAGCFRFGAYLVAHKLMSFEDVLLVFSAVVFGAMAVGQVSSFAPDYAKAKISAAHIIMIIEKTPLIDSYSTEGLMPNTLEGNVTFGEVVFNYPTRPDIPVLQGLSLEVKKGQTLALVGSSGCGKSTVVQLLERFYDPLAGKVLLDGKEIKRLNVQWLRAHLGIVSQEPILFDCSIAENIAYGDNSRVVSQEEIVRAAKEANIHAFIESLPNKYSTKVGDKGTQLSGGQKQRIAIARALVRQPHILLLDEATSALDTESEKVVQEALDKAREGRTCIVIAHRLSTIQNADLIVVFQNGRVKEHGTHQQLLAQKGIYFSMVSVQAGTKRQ

**Q.** Which inhibition does the source give for COC(=O)COc1cc(C)cc2oc(=O)c3c(c12)CCCC3 here?
**A.** 1.84%
